Screens: PubChem, Johns Hopkins Ion Channel Center
Sampled rows, rich in hits. Any-hit rate of the full collection: about 2.3%.
TRPC4 inh: TRPC4 (mouse) channel inhibition; Q9QUQ5; HEK293 TRPC4beta/mu-opioid, DAMGO-evoked Fluo4 calcium flux; active compounds read low; B-score at 10 µM; actives 0.39% (n = 300,000); AID 2247;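 active = B-score over 3 SD under the library average, no early fluorescence shift, positive overall ratio signal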
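System: stable TRPC4beta/mu-opioid receptor HEK293 cells; Dosing: single-point compound dosing; Measured by: Fluo4 Ca2+ flux fluorescence; Read-out basis: per-well B score of integrated baseline-normalized Fluo4 ratio.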
TRPC6 activator: activates the mouse TRPC6 cation channel. Q61143. HEK293-TRPC6 membrane potential dye fluorescence; active compounds read high. B-score at 10 µM. actives 0.13% (n = 310,000);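 active = B-score of the integrated fluorescence ratio above library mean plus 3 SD, and starting fluorescence ratio within library mean plus 5 SD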;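 also: higher score means more depolarization so channel activation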
TRPC6 inh: inhibitors of mouse TRPC6 channel. Q61143. HEK293-TRPC6, membrane potential dye, ACh-evoked depolarization; active compounds read low. B-score at 10 µM. actives 1.1% (n = 310,000). AID 2553;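 active = B-score under library mean minus 3 SD, initial fluorescence not abnormally high, positive integrated signal ratio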;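 also: B-score derived from integrated fluorescence ratio over the kinetic read; more negative B-score means stronger inhibition of depolarization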
TRPC4 PAM: TRPC4 (mouse) allosteric potentiation | Q9QUQ5 | HEK293 TRPC4beta/mu-opioid, DAMGO EC20, Fluo-4 Ca2+ flux; active compounds read high | B-score at 10 µM | actives 0.42% (n = 310,000) | AID 2227;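 active = B-score of calcium response area above 5 SD of library B-scores, with initial fluorescence ratio within 5 SD of library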;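 also: B-score of integrated fluorescence ratio over time as area under calcium response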
TRPC4 act: TRPC4 (mouse) channel activation. HEK293 TRPC4beta/mu-opioid, Fluo4 calcium fluorescence; active compounds read high. B-score at 10 µM. actives 0.49% (n = 310,000);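 active = B-score above 5 SD of library B-scores, and initial fluorescence ratio not above library mean plus 5 SD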;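 also: positive B-score marks a calcium rise read as TRPC4 activation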
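Assay system – TRPC4beta and mu-opioid receptor HEK293 stable cells · Measured by – Fluo4 fluorescence, kinetic · Schedule – dye loading 45 min room temperature, 110 s kinetic read · Read-out – B-scored integrated calcium fluorescence ratio · Controls – buffer and maximal DAMGO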
An asterisk follows results filed as active; i = inactive.

SMILES	TRPC4 inh	TRPC6 activator	TRPC6 inh	TRPC4 PAM	TRPC4 act
O=C(Nc1ccc(C2=NCCN2)cc1)c1ccc(Cl)c(C(=O)Nc2ccc(C3=NCCN3)cc2)c1	i	14*	i	i	i
Cc1nnc(NC(=O)c2c(-c3ccccc3Cl)noc2C)s1	i	i	i	i	i
C/C(=C\c1cccc(Cl)c1Cl)C(=O)c1c(C)cc(C)[nH]c1=O	i	i	i	19*	i
C#CC[N+]1(CC#Cc2ccccc2)CCCCC1	i	i	i	i	i
O=C(CSc1cccc(C(F)(F)F)c1)Nc1cc(S(=O)(=O)N2CCCC2)ccc1Cl	i	i	i	10*	i
CCOc1ccccc1OCC(=O)Nc1cc(S(=O)(=O)N2CCCCC2)ccc1N1CCN(CC)CC1	i	i	i	i	89*
COc1ccc(CCNCC(O)COc2cccc(C(C)=O)c2)cc1OC (centres undefined)	i	i	i	i	i
COc1ccccc1C1/C(=C(\O)c2ccc3c(c2)OCCO3)C(=O)C(=O)N1Cc1cccnc1 (centres undefined)	-6*	i	i	i	i
O=C(CSc1nn(-c2ccccc2)c(=S)s1)Nn1cnnc1	i	i	i	i	i
O=C(CCNC(=O)c1ccc(Br)cc1)Nc1ccccc1N1CCCCC1	-6*	i	i	i	i
CCOc1cccc2sc(N(CCCN(C)C)C(=O)c3ccc(S(=O)(=O)N4CCCCCC4)cc3)nc12	i	i	i	i	i
COc1ccc(Cl)cc1C(=O)NCC(c1ccco1)N1CCCC1 (centres undefined)	i	i	i	i	52*
CC1=CC(=O)C=C(C)C1=NOS(=O)(=O)c1ccccc1	i	i	i	i	i
O=[N+]([O-])c1ccc2[nH]nc(-c3ccccc3)c2c1	-6*	i	i	i	i
COc1ccc(/C=C(\NC(=O)c2ccccc2)C(=O)NCCN2CCOCC2)cc1	i	i	i	i	i
CCN1CCN(c2ccc(S(=O)(=O)N3CCCCC3)cc2NC(=O)c2cccc(F)c2)CC1	i	i	i	17*	i
CCN1CCN(c2ccc(NC(=O)c3ccc(Br)o3)cc2)CC1	i	i	i	i	i
CC(=O)Nc1ccc(S(=O)(=O)NC(C)(C#N)C2CC2)cc1 (centres undefined)	i	i	i	i	i
O=c1ccc(-c2nc3cc(Cl)ccc3n2Cc2ccccc2)c[nH]1	i	i	i	10*	i
O=C(C[n+]1cccc2ccccc21)c1ccccc1	i	i	i	i	i
CCn1c(N2CCN(C(=S)NCCc3ccccc3)CC2)nc2ccccc21	i	i	i	i	87*
COc1cccc(O)c1CN1CCCC(C(=O)c2cccc(C(F)(F)F)c2)C1 (centres undefined)	-7*	i	i	i	i
CC(C)(C)n1nnnc1C(c1ccncc1)N(Cc1ccccc1)Cc1ccco1 (centres undefined)	i	i	i	10*	i
COc1cccc(N(C(=O)c2snc(C(N)=O)c2N)C(C(=O)NCC2CCCO2)c2ccc3ncccc3c2)c1 (centres undefined)	-6*	i	i	i	i
c1ccc(CCN=C2CCCc3c2[nH]c2ccccc32)cc1	i	i	i	i	155*
SMILES	TRPC4 inh	TRPC6 activator	TRPC6 inh	TRPC4 PAM	TRPC4 act
O=C(CNC(=O)c1ccncc1)N/N=C/c1ccccc1[N+](=O)[O-]	i	i	i	i	i
O=C(Nc1nnc(-c2ccccc2)o1)c1ccc(Cl)cc1	i	i	i	i	48*
Cc1cc(C)c(N=Cc2c(O)c3ccccc3oc2=O)c(C)c1	i	i	i	i	i
Cc1ccc(Cn2c(Cc3ccccc3)nc3ccccc32)cc1	-6*	i	i	i	i
Cn1cnc(S(=O)(=O)Nc2ccccc2C(=O)NCC2CC2)c1	i	i	i	i	i
Cc1ccc(Nc2nc(NCCCN3CCOCC3)nc(N)c2[N+](=O)[O-])cc1	-6*	i	i	i	i
CCC1Cc2c(nc(N)c3c(N)nc(N4CCCCC4)c(C#N)c23)O1 (centres undefined)	i	i	i	i	i
O=C1OCCN/C1=C\C(=O)c1ccc(Cl)cc1	i	i	i	i	i
CC1CCCN(C2=C(NS(=O)(=O)c3ccc(Br)cc3)C(=O)c3ccccc3C2=O)C1 (centres undefined)	i	i	i	16*	i
Cc1cccc(Oc2sc(C(=O)c3ccccc3)c(N)c2C#N)c1C	i	i	i	i	i
Clc1ccc(OCCCN2CCCC2)cc1Cl	i	i	i	11*	i
CC(C)(C)C(=O)N1CCN(c2ccc([N+](=O)[O-])cc2-n2cccc2)CC1	i	i	i	16*	i
COc1ccccc1CCC(=O)Nc1cc(S(=O)(=O)N2CCCCC2)ccc1N1CCN(C)CC1	i	i	i	i	134*
Cc1cc(OCC(=O)NNC(=S)NC(=O)c2cccs2)ccc1Cl	i	i	i	19*	i
O=C(Nc1ccc(F)cc1)N1CCN(c2nc3ccccc3s2)CC1	i	i	i	i	i
Cc1sc2ncnc(NCC(c3ccco3)N(C)C)c2c1C (centres undefined)	i	i	i	i	188*
CC(=O)Nc1cc(C)c(S(C)(=O)=O)c(C)c1	i	i	i	i	i
NNC(=O)CCC(=O)Nc1ccccc1	i	i	i	i	i
CCNc1nc(CSc2ccccc2)nc2sc(C)c(C)c12	i	i	i	i	i
CCCCC(=O)N1CCN(c2nc3ccc(Cl)cc3s2)CC1	i	i	i	i	i
Cc1c(-c2ccccc2)c(=O)oc2cc(O)ccc12	i	i	i	i	i
Cc1ccccc1-n1ncc(C(C)NS(=O)(=O)c2ccccc2Cl)c1C (centres undefined)	i	i	i	i	i
CCOC(=O)C1(CC2CCCCO2)CCN(Cc2c(C)cc(C)cc2-n2cccn2)CC1 (centres undefined)	i	i	i	i	106*
CCOc1cc(/C=N/NC(=S)Nc2ccccc2C(F)(F)F)ccc1OCC(=O)N1CCOCC1	i	i	i	i	i
Brc1ccc(OCc2ccccc2)c(CNCC2CCCO2)c1 (centres undefined)	-6*	i	i	i	i
